# Reference: ChEMBL document CHEMBL3779860, “A Designed Tryptophan- and Lysine/Arginine-Rich Antimicrobial Peptide with Therapeutic Potential for Clinical Antibiotic-Resistant Candida albicans Vaginitis” (J Med Chem, 2016)
# Active and inactive are the calls of the source. The calls are words filed in the database; no cut-off is given here.
# Tests used:
# [1] = Induction of hemolysis in human RBC at 320 ug/mL after 30 mins; type: cell-based, Erythrocyte; settings: red blood cells, read-out: Activity
# How it was run: (§1)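 Serial dilutions were incubated with human erythrocytes for 30 min at 37°C. Supernatant absorbance was read at 540 nm after centrifugation. Hemolysis is expressed as % of the 1% Triton X-100 lysis value, pooled from three independent experiments. The highest concentration tested was 320 µg/mL.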
# Mus musculus [2] = test: Antiinflammatory activity in antibiotic resistant Candida albicans clinical isolate 08030809 induced mouse vaginitis model assessed as reduction in TNF-alpha secretion in vaginal tissue at 20 ug administered as intravaginal instillation measured on day 10 by ELISA; type: functional, Vagina
# How it was run: (§2)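 Same estradiol-primed mouse model, infected intravaginally with C. albicans 08030809 and treated by intravaginal instillation (20 µL/mouse). Vaginal canals excised on day 10 of treatment and homogenised in 0.9% NaCl. Supernatant taken after 2,000 g for 15 min. TNF-α, IL-6, IL-1β and IL-10 measured by ELISA. Mean ± SE of three independent experiments; unpaired t-test versus vehicle.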
# [3] = Hemolytic activity in human RBC after 30 mins; type: ADME, cell-based, Erythrocyte; how it was run: as §1
# Candida albicans [4] = test: Antimicrobial activity against antibiotic resistant Candida albicans clinical isolate 08030809 assessed as clone count at MIC after 6 hrs by colony counting assay (reference value: 14536 +/- 2467 CFU); type: functional
# Mus musculus [5] = test: Antiinflammatory activity in antibiotic resistant Candida albicans clinical isolate 08030809 induced mouse vaginitis model assessed as reduction in IL-10 secretion in vaginal tissue administered as intravaginal instillation measured on day 10 by ELISA; type: functional, organism-based; settings: Vagina; how it was run: as §2
# Candida albicans [6] = test: Antimicrobial activity against antibiotic resistant Candida albicans clinical isolate 08030401 after 16 hrs by broth dilution method; type: functional; settings: isolate 08030401, 16 h
# How it was run: (§3)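 Broth microdilution in Sabouraud liquid medium. Samples are stocks in 0.9% NaCl, 10 µL added to 90 µL broth plus 100 µL of 2 × 10^5 CFU/mL yeast suspension. Incubated 16 h at 28°C, growth read by A600. MIC is the lowest concentration completely inhibiting growth; mean of three independent experiments.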
# Candida albicans [7] = test: Antimicrobial activity against antibiotic resistant Candida albicans clinical isolate 08030809 after 16 hrs by broth dilution method; type: functional; settings: isolate 08030809, 16 h; how it was run: as §3
# Candida albicans [8] = test: Antimicrobial activity against antibiotic resistant Candida albicans clinical isolate 08030809 assessed as clone count at MIC after 3 hrs by colony counting assay (reference value: 3687 +/- 543 CFU); type: functional
# Candida albicans [9] = test: Antimicrobial activity against antibiotic resistant Candida albicans after 6 hrs by disc diffusion method in presence of human plasma; type: functional, organism-based
# How it was run: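 Peptide mixed with human plasma (final concentration 100 µM) at 37°C for up to 24 h. 10 µL aliquots were applied to C. albicans in Sabouraud medium with 0.7% agar. Inhibition zone diameters were read after 36 h.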
# [10] = Ratio of HC50 for human RBC to MIC for Candida albicans ATCC 2002
# Candida albicans [11] = test: Antimicrobial activity against antibiotic resistant Candida albicans clinical isolate 08030809 in mouse vaginitis model assessed as decrease in colony count in lavage liquid of vagina at 50 ug administered as intravaginal instillation measured on day 6; type: functional
# Candida albicans [12] = test: Antimicrobial activity against antibiotic resistant Candida albicans clinical isolate 08030809 assessed as clone count at 10 times MIC after 24 hrs by colony counting assay (Rvb > 10^5 CFU); type: functional
# Candida albicans [13] = test: Antimicrobial activity against antibiotic resistant Candida albicans clinical isolate 08030809 in mouse vaginitis model assessed as decrease in colony count in lavage liquid of vagina at 20 ug administered as intravaginal instillation measured on day 16; type: functional
# Candida albicans [14] = test: Antimicrobial activity against antibiotic resistant Candida albicans clinical isolate 08022821 after 16 hrs by broth dilution method; type: functional; settings: isolate 08022821, 16 h; how it was run: as §3
# Candida albicans [15] = test: Antimicrobial activity against antibiotic resistant Candida albicans clinical isolate 08030809 assessed as clone count at MIC after 24 hrs by colony counting assay (Rvb > 10^5 CFU); type: functional
# Candida albicans [16] = test: Antimicrobial activity against antibiotic resistant Candida albicans clinical isolate 08030809 compound treated in PBS solution measured after 36 hrs by disc diffusion method; type: functional; settings: isolate 08030809, 36 h
# How it was run: (§4)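 Salt-tolerance test: peptide at 2 mg/mL was prepared in sterile ddH2O, in 150 mM NaCl, or in PBS (150 mM NaCl, 2.7 mM KCl, 1.5 mM KH2PO4, 8 mM K2HPO4, pH 7.2). Anti-C. albicans activity was then assessed by inhibition zone on Sabouraud medium with 0.7% agar.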
# Mus musculus [17] = test: Antiinflammatory activity in antibiotic resistant Candida albicans clinical isolate 08030809 induced mouse vaginitis model assessed as reduction in TNF-alpha secretion in vaginal tissue at 50 ug administered as intravaginal instillation measured on day 10 by ELISA; type: functional, Vagina; how it was run: as §2
# Candida albicans [18] = test: Antimicrobial activity against antibiotic resistant Candida albicans clinical isolate 08030809 assessed as clone count at 10 times MIC after 1 hr by colony counting assay (reference value: 228 +/- 23 CFU); type: functional
# Candida albicans [19] = test: Antimicrobial activity against antibiotic resistant Candida albicans clinical isolate 08030809 assessed as clone count at 5 times MIC after 1 hr by colony counting assay (reference value: 228 +/- 23 CFU); type: functional
# Candida albicans [20] = test: Antimicrobial activity against antibiotic resistant Candida albicans clinical isolate 08030809 compound treated in NaCl solution measured after 36 hrs by disc diffusion method; type: functional; settings: isolate 08030809, 36 h; how it was run: as §4
# Candida albicans [21] = test: Antimicrobial activity against antibiotic resistant Candida albicans clinical isolate 08032815 after 16 hrs by broth dilution method; type: functional; settings: isolate 08032815, 16 h
# How it was run: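 Broth dilution MIC. Samples were serially diluted in 0.9% NaCl and mixed with Sabouraud broth and yeast suspension at 2 × 10^5 CFU/mL, then incubated 16 h at 28°C. Growth was read at 600 nm. MIC is the lowest concentration giving complete growth inhibition, reported as mean of three independent experiments.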
# Mus musculus [22] = test: Antiinflammatory activity in antibiotic resistant Candida albicans clinical isolate 08030809 induced mouse vaginitis model assessed as reduction in IL-1beta secretion in vaginal tissue administered as intravaginal instillation measured on day 10 by ELISA; type: functional, organism-based; settings: Vagina; how it was run: as §2
# Candida albicans [23] = test: Effect on cell membrane integrity in antibiotic resistant Candida albicans clinical isolate 08030809 at MIC measured every 2 mins upto 20 mins by SYTOX green nucleic acid staining-based fluorescence assay; type: functional, organism-based
# How it was run: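 Exponential-phase C. albicans 08030809 was washed and resuspended at 10^6 CFU/mL in 10 mM PBS pH 7.4. Cells were loaded with 0.1 µM (final) SYTOX Green for 15 min at 37°C with shaking, then test samples were added. Fluorescence (ex 488/em 530 nm) was recorded every 2 min as RFU. Mean ± SE of five independent experiments.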
# Candida albicans [24] = test: Antimicrobial activity against antibiotic resistant Candida albicans clinical isolate 08030809 assessed as clone count at 10 times MIC after 1 min by colony counting assay (reference value: 62 +/- 7 CFU); type: functional
# Candida albicans [25] = test: Antimicrobial activity against antibiotic resistant Candida albicans clinical isolate 08030809 in mouse vaginitis model assessed as decrease in colony count in lavage liquid of vagina administered as intravaginal instillation measured on day 1, 6, 11, 16; type: functional, organism-based
substance,measurement,setting,value
H-VKRWKKWRWKWKKWV-NH2,"hemolysis at 0.5 h, 320 ug/mL",[1],3.1%
same,inhibition (INH),Mus musculus [2],32%
same,HC10,"[3]; erythrocyte, 0.5 h",> 320 µg/mL
same,HC50 at 0.5 h,[3]; red blood cells,> 320 µg/mL
same,Activity,Candida albicans [4],0 CFU
same,Activity,Mus musculus [5],Dose-dependent effect
same,MIC,Candida albicans [6],4.69 µg/mL
same,MIC,Candida albicans [7],1.4 µg/mL
same,Activity,Candida albicans [8],0 CFU
same,Activity,Candida albicans [9],Active
same,Ratio,[10],542
same,inhibition (INH),Candida albicans [11],48%
same,Activity,Candida albicans [12],0 CFU
same,inhibition (INH),Candida albicans [13],71%
same,MIC,Candida albicans [14],3.13 µg/mL
same,Activity,Candida albicans [15],0 CFU
same,MIC,Candida albicans [16],1.4 µg/mL
same,inhibition (INH),Mus musculus [17],53%
same,Activity,Candida albicans [18],0 CFU
same,Activity,Candida albicans [19],0 CFU
same,MIC,Candida albicans [20],1.4 µg/mL
same,MIC,Candida albicans [21],2.79 µg/mL
same,Activity,Mus musculus [22],Dose-dependent effect
same,Activity,Candida albicans [23],Active
same,Activity,Candida albicans [24],6 CFU
same,inhibition,Candida albicans [25],Dose-dependent effect
